Results published in ChEMBL document CHEMBL4304745, “On the Process of Discovering Leads That Target the Heparin-Binding Site of Neutrophil Elastase in the Sputum of Cystic Fibrosis Patients” (J Med Chem, 2019).
Values belong to the molecule of their own block, whether it stands above or below them. Active and inactive are the calls of the source. The rule behind the calls is not given here.

What was measured:
[1] = molecular target: T1, Neutrophil elastase (Homo sapiens, UniProt P08246); assay: Inhibition of human neutrophil elastase using S1384 as substrate preincubated for 5 mins followed by substrate addition
T1 sequence (P08246 whole entry): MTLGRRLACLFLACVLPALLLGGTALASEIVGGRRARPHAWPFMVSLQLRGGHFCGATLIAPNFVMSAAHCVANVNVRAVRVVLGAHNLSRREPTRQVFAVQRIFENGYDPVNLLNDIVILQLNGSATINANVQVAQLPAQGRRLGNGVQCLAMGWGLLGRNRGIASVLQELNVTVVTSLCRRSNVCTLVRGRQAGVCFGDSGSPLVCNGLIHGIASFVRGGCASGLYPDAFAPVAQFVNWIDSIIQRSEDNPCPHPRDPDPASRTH

[2] = molecular target: T2, Neutrophil elastase (Homo sapiens) (UniProt P08246); assay: Mixed type inhibition of human neutrophil elastase assessed as decrease in Vmax for substrate at 1000 uM using varying levels of S1384 as substrate by Michaelis-Menten plot analysis relative to control
T2 sequence (whole entry): T1 sequence (P08246 whole entry)

[3] = molecular target: T2, Neutrophil elastase (Homo sapiens); assay: Mixed type inhibition of human neutrophil elastase assessed as increase in Km for substrate at 1000 uM using varying levels of S1384 as substrate by Michaelis-Menten plot analysis relative to control
[4] = molecular target: T2, Neutrophil elastase (Homo sapiens); assay: Inhibition of human neutrophil elastase assessed as reduction in elastin-congo red hydrolysis preincubated for 30 mins followed by elastin-congo red addition measured after 48 hrs
In short: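 Elastin-congo red hydrolysis by HNE at pH 8. Congo red released by elastin degradation is quantified by absorbance at 497 nm. Run in triplicate; error bars are one standard deviation.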

[5] = system: Plasma; assay: Anticoagulant activity in human plasma assessed as effect on activated partial thromboplastin time at 855 uM measured after 5 mins; assay type: ADME, cell-free
In short: (§1)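 APTT and PT recorded in human plasma with compound present at concentrations up to 855 µM. The read-out is the change in clotting time relative to untreated plasma.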

[6] = system: Plasma; assay: Anticoagulant activity in human plasma assessed as effect on prothrombin time at 855 uM measured after 5 mins; assay type: ADME, cell-free; in short: as §1
[7] = molecular target: Coagulation factor X (Homo sapiens, UniProt P00742); assay: Inhibition of factor 10a (unknown origin) using spectrozyme as substrate preincubated for 5 mins followed by substrate addition
Coagulation factor X, sequence (P00742 41-179 limits assumed): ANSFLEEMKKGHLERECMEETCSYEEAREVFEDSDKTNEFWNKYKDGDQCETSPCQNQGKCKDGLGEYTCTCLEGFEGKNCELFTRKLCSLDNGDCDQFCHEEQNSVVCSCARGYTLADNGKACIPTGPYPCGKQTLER
Coagulation factor X, sequence (P00742 235-488 limits assumed): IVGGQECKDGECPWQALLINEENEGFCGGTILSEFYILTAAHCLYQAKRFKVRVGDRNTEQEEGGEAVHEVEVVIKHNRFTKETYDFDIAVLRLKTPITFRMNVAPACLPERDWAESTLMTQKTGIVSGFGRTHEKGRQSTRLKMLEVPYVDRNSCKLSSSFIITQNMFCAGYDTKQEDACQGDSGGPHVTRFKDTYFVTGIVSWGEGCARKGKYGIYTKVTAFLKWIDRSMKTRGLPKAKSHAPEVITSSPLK

[8] = molecular target: Prothrombin (Homo sapiens, UniProt P00734); assay: Inhibition of thrombin (unknown origin) using spectrozyme as substrate preincubated for 5 mins followed by substrate addition
[9] = molecular target: Plasminogen (Homo sapiens, UniProt P00747); assay: Inhibition of plasmin (unknown origin) using spectrozyme as substrate preincubated for 5 mins followed by substrate addition
Plasminogen, sequence (P00747 97-580 limits assumed): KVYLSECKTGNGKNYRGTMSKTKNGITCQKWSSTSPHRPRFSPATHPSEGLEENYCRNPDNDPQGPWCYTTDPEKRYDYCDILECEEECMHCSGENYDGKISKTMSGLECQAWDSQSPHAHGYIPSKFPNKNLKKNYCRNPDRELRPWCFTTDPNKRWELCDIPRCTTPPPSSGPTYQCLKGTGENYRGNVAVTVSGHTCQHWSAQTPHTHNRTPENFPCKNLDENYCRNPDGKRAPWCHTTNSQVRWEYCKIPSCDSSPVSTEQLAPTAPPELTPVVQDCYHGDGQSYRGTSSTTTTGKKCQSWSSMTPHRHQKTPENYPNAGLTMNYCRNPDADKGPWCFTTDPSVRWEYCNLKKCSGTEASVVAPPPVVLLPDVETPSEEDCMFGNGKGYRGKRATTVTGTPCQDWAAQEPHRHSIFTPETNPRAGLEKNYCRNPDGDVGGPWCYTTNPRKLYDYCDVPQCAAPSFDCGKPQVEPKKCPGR
Plasminogen, sequence (P00747 581-810 limits assumed): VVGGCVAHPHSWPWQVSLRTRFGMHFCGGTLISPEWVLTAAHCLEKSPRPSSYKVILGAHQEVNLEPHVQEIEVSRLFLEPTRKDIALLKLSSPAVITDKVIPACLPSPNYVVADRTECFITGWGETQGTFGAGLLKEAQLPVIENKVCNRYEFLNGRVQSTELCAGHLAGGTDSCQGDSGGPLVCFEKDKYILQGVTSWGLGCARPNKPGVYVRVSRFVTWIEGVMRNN

[10] = molecular target: T3, Cathepsin G (Homo sapiens, UniProt P08311); assay: Inhibition of human leukocyte cathepsin G using S7388 as substrate preincubated for 5 mins followed by substrate addition
T3 sequence (P08311 whole entry): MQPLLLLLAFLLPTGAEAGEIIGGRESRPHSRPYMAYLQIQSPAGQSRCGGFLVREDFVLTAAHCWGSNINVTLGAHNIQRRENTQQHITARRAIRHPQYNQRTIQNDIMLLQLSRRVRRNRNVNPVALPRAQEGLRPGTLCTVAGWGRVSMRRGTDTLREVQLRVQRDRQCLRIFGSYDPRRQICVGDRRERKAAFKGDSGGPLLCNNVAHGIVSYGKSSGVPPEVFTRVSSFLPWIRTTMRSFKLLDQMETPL

[11] = molecular target: Coagulation factor XI (Homo sapiens, UniProt P03951); assay: Inhibition of factor 11a (unknown origin) using S-2366 as substrate preincubated for 5 mins followed by substrate addition
Coagulation factor XI, sequence (P03951 19-387 limits assumed): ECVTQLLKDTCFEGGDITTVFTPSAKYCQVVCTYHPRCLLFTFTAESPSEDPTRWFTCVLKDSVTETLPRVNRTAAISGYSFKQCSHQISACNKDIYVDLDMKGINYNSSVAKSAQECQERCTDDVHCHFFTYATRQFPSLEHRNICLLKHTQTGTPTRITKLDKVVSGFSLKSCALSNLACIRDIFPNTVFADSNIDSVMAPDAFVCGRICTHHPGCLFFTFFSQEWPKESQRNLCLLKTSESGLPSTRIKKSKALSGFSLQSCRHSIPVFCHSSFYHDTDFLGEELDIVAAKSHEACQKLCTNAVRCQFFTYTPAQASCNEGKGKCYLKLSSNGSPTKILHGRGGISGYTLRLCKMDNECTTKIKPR
Coagulation factor XI, sequence (P03951 388-625 limits assumed): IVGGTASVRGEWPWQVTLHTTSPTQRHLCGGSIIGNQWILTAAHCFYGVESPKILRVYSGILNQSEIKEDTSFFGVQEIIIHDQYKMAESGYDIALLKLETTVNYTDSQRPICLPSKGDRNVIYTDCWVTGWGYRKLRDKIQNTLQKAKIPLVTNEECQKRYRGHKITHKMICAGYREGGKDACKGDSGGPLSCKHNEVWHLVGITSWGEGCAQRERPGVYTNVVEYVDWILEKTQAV

[12] = species: Homo sapiens; assay: Selectivity ratio of IC50 for factor 11 (unknown origin) to IC50 for human neutrophil elastase
[13] = species: Homo sapiens; assay: Selectivity ratio of IC50 for factor 10a (unknown origin) to IC50 for human neutrophil elastase
[14] = species: Homo sapiens; assay: Selectivity ratio of IC50 for thrombin (unknown origin) to IC50 for human neutrophil elastase
[15] = species: Homo sapiens; assay: Selectivity ratio of IC50 for plasmin (unknown origin) to IC50 for human neutrophil elastase
[16] = molecular target: T4, Myeloblastin (Homo sapiens, UniProt P24158); assay: Inhibition of human neutrophil proteinase 3 using M4765 as substrate preincubated for 5 mins followed by substrate addition
T4 sequence (P24158 whole entry): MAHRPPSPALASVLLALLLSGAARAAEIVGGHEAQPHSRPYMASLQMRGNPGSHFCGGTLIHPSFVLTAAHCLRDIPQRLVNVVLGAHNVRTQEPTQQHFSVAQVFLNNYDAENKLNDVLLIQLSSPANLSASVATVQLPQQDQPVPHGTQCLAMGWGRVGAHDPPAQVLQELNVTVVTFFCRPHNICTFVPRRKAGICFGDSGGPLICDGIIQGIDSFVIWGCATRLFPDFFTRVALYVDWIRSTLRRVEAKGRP

[17] = molecular target: T2, Neutrophil elastase (Homo sapiens); assay: Inhibition of neutrophil elastase in cystic fibrosis patient-derived sputum 2 mM using S1384 as substrate measured after 2 hrs; assay type: tissue-based
[18] = molecular target: T2, Neutrophil elastase (Homo sapiens); assay: Inhibition of neutrophil elastase in cystic fibrosis patient-derived sputum up to 250 using S1384 as substrate measured after 2 hrs in presence of DNAse1 and 150 mM NaCl; assay type: tissue-based
[19] = molecular target: T2, Neutrophil elastase (Homo sapiens); assay: Inhibition of neutrophil elastase in cystic fibrosis patient-derived sputum using S1384 as substrate measured after 2 hrs in presence of DNAse1 and 150 mM NaCl; assay type: tissue-based
In short: (§2)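 Sputum from cystic fibrosis patients is cleared of insoluble debris by centrifugation and treated with DNase. HNE activity is then read by chromogenic substrate hydrolysis across increasing compound concentrations, up to about 2 mM.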

[20] = molecular target: T2, Neutrophil elastase (Homo sapiens); assay: Inhibition of neutrophil elastase in cystic fibrosis patient-derived sputum at 2 mM using S1384 as substrate measured after 2 hrs in presence of DNAse1 and 150 mM NaCl; assay type: tissue-based; in short: as §2
[21] = molecular target: T2, Neutrophil elastase (Homo sapiens); assay: Inhibition of neutrophil elastase in cystic fibrosis patient-derived sputum at 2 mM using S1384 as substrate measured after 2 hrs in presence of DNAse1 and 400 mM NaCl; assay type: tissue-based; in short: as §2
[22] = Solubility of the compound in water; assay type: physicochemical
[23] = system: Plasma; assay: Anticoagulant activity in human plasma assessed as concentration required to double the activated partial thromboplastin time measured after 5 mins; assay type: ADME, cell-free
In short: (§3)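 Clotting times (APTT and PT) measured in human plasma over a range of compound concentrations. The value is the concentration needed to double each clotting time.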

[24] = system: Plasma; assay: Anticoagulant activity in human plasma assessed as concentration required to double the prothrombin time measured after 5 mins; assay type: ADME, cell-free; in short: as §3
[25] = compound: O=c1cc(-c2ccc(OS(=O)(=O)O)cc2)oc2cc(OS(=O)(=O)O)cc(OCc3cccc(COc4cc(OS(=O)(=O)O)cc5oc(-c6ccc(OS(=O)(=O)O)cc6)cc(=O)c45)n3)c12; assay: Mixed type inhibition of human neutrophil elastase assessed as Vmax for substrate at 250 uM using varying levels of S1384 as substrate by Michaelis-Menten plot analysis (reference value: 40.1 +/- 0.5 mAU/min)
[26] = compound: O=c1cc(-c2ccc(OS(=O)(=O)O)cc2)oc2cc(OS(=O)(=O)O)cc(OCc3cccc(COc4cc(OS(=O)(=O)O)cc5oc(-c6ccc(OS(=O)(=O)O)cc6)cc(=O)c45)n3)c12; assay: Mixed type inhibition of human neutrophil elastase assessed as Vmax for substrate at 500 uM using varying levels of S1384 as substrate by Michaelis-Menten plot analysis (reference value: 40.1 +/- 0.5 mAU/min)
[27] = compound: O=c1cc(-c2ccc(OS(=O)(=O)O)cc2)oc2cc(OS(=O)(=O)O)cc(OCc3cccc(COc4cc(OS(=O)(=O)O)cc5oc(-c6ccc(OS(=O)(=O)O)cc6)cc(=O)c45)n3)c12; assay: Mixed type inhibition of human neutrophil elastase assessed as Vmax for substrate at 750 uM using varying levels of S1384 as substrate by Michaelis-Menten plot analysis (reference value: 40.1 +/- 0.5 mAU/min)
[28] = compound: O=c1cc(-c2ccc(OS(=O)(=O)O)cc2)oc2cc(OS(=O)(=O)O)cc(OCc3cccc(COc4cc(OS(=O)(=O)O)cc5oc(-c6ccc(OS(=O)(=O)O)cc6)cc(=O)c45)n3)c12; assay: Mixed type inhibition of human neutrophil elastase assessed as Vmax for substrate at 1000 uM using varying levels of S1384 as substrate by Michaelis-Menten plot analysis (reference value: 40.1 +/- 0.5 mAU/min)
[29] = compound: O=c1cc(-c2ccc(OS(=O)(=O)O)cc2)oc2cc(OS(=O)(=O)O)cc(OCc3cccc(COc4cc(OS(=O)(=O)O)cc5oc(-c6ccc(OS(=O)(=O)O)cc6)cc(=O)c45)n3)c12; assay: Mixed type inhibition of human neutrophil elastase assessed as Km for substrate at 250 uM using varying levels of S1384 as substrate by Michaelis-Menten plot analysis (reference value: 650 +/- 24 uM)
[30] = compound: O=c1cc(-c2ccc(OS(=O)(=O)O)cc2)oc2cc(OS(=O)(=O)O)cc(OCc3cccc(COc4cc(OS(=O)(=O)O)cc5oc(-c6ccc(OS(=O)(=O)O)cc6)cc(=O)c45)n3)c12; assay: Mixed type inhibition of human neutrophil elastase assessed as Km for substrate at 500 uM using varying levels of S1384 as substrate by Michaelis-Menten plot analysis (reference value: 650 +/- 24 uM)
[31] = compound: O=c1cc(-c2ccc(OS(=O)(=O)O)cc2)oc2cc(OS(=O)(=O)O)cc(OCc3cccc(COc4cc(OS(=O)(=O)O)cc5oc(-c6ccc(OS(=O)(=O)O)cc6)cc(=O)c45)n3)c12; assay: Mixed type inhibition of human neutrophil elastase assessed as Km for substrate at 750 uM using varying levels of S1384 as substrate by Michaelis-Menten plot analysis (reference value: 650 +/- 24 uM)
[32] = compound: O=c1cc(-c2ccc(OS(=O)(=O)O)cc2)oc2cc(OS(=O)(=O)O)cc(OCc3cccc(COc4cc(OS(=O)(=O)O)cc5oc(-c6ccc(OS(=O)(=O)O)cc6)cc(=O)c45)n3)c12; assay: Mixed type inhibition of human neutrophil elastase assessed as Km for substrate at 1000 uM using varying levels of S1384 as substrate by Michaelis-Menten plot analysis (reference value: 650 +/- 24 uM)

Molecule: O=c1cc(-c2ccc(OS(=O)(=O)[O-])cc2)oc2cc(OS(=O)(=O)[O-])cc(OCc3cccc(COc4cc(OS(=O)(=O)[O-])cc5oc(-c6ccc(OS(=O)(=O)[O-])cc6)cc(=O)c45)n3)c12.[Na+].[Na+].[Na+].[Na+]
- IC50 [1]: 690 nM
- fold change (FC) [2]: 2.5
- fold change (FC) [3]: 3
- inhibition [4]: Active
- Activity [5]: Non-Toxic
- Activity [6]: Non-Toxic
- inhibition (INH) [7]: Active
- inhibition (INH) [8]: Active
- inhibition (INH) [9]: Active
- IC50 [10]: 1100 nM
- inhibition (INH) [11]: Active
- Ratio IC50 [12]: 28
- Ratio IC50 [13]: > 50
- Ratio IC50 [14]: > 50
- Ratio IC50 [15]: > 50
- IC50 [16]: 54000 nM
- inhibition [17]: inactive
- inhibition [18]: inactive
- inhibition [19]: Dose-dependent effect
- inhibition [20]: 100%
- inhibition [21]: Active
- solubility [22]: > 10000 µg/mL

Molecule: O=c1c(OS(=O)(=O)O)c(-c2ccc(OS(=O)(=O)O)c(OS(=O)(=O)O)c2)oc2cc(OS(=O)(=O)O)cc(OCc3ccc(COc4cc(OS(=O)(=O)O)cc5oc(-c6ccc(OS(=O)(=O)O)c(OS(=O)(=O)O)c6)c(OS(=O)(=O)O)c(=O)c45)cc3)c12
- IC50 [1]: 230 nM

Molecule: O=c1cc(-c2ccc(OS(=O)(=O)O)cc2)oc2cc(OS(=O)(=O)O)cc(OCc3cccc(COc4cc(OS(=O)(=O)O)cc5oc(-c6ccc(OS(=O)(=O)O)cc6)cc(=O)c45)c3)c12
- IC50 [1]: 157000 nM

B1: Neutrophil elastase (Homo sapiens), P08246 (protein)
chain: T1 sequence (P08246 whole entry)
- Vmax [25]: 38.6 mAU/min
- Vmax [26]: 30.3 mAU/min
- Vmax [27]: 19 mAU/min
- Vmax [28]: 15.3 mAU/min
- Km [29]: 908 µM
- Km [30]: 788 µM
- Km [31]: 1220 µM
- Km [32]: 1670 µM

Continued by falling IC50 [1], values first:

- IC50 [1]: 140 nM
Molecule: O=c1c(OS(=O)(=O)O)c(-c2ccc(OS(=O)(=O)O)c(OS(=O)(=O)O)c2)oc2cc(OS(=O)(=O)O)cc(OCCOc3cc(-c4oc5cc(OS(=O)(=O)O)cc(OCCOc6cc(OS(=O)(=O)O)cc7oc(-c8ccc(OS(=O)(=O)O)c(OS(=O)(=O)O)c8)c(OS(=O)(=O)O)c(=O)c67)c5c(=O)c4OS(=O)(=O)O)ccc3OS(=O)(=O)O)c12

- IC50 [1]: 40 nM
- inhibition [4]: Active
- 2aPTT [23]: 49 µM
- 2PT [24]: 152 µM
Molecule: O=C(OC[C@H]1O[C@@H](OC(=O)c2cc(OS(=O)(=O)[O-])c(O)c(OS(=O)(=O)[O-])c2)[C@H](OC(=O)c2cc(OS(=O)(=O)[O-])c(O)c(OS(=O)(=O)[O-])c2)[C@@H](OC(=O)c2cc(OS(=O)(=O)[O-])c(O)c(OS(=O)(=O)[O-])c2)[C@@H]1OC(=O)c1cc(OS(=O)(=O)[O-])c(O)c(OS(=O)(=O)[O-])c1)c1cc(OS(=O)(=O)[O-])c(O)c(OS(=O)(=O)[O-])c1.[Na+].[Na+].[Na+].[Na+].[Na+].[Na+].[Na+].[Na+].[Na+].[Na+] [sulfated pentagalloylglucoside]
